≈ marks a conversion by molar mass, not a printed value. Calls of active or inactive are those of the source. The rule behind the calls is not given here.
Columns and labels:
hERG (KCNH2) = hERG (KCNH2) (Homo sapiens, UniProt Q12809); test: Inhibition of human ERG expressed in HEK293 cells at 10 uM at -80 mV holding potential by […] relative to control; type: cell-based; details: HEK293 cells expressing human ERG
[1] = molecular target: T1, Tyrosine-protein kinase BTK (Homo sapiens, UniProt Q06187); test: Covalent inhibition of N-terminal GST-fused human BTK (2-659(end) amino acids) expressed in baculovirus expression system using FITC-AHA-EEPLYWSFPAKKK-NH2 as substrate incubated for 90 mins by microfluidic off-Chip Mobility Shift Assay
[2] = molecular target: Epidermal growth factor receptor (Homo sapiens, UniProt P00533); test: Inhibition of N-terminal GST-tagged human EGFR (696 to end aminoacids) expressed in baculovirus infected Sf21 cells
Homo sapiens = species on record: Homo sapiens; test: Selectivity ratio, ratio of IC50 for EGFR (unknown origin) to IC50 for full length human BTK ([…])
[3] = molecular target: T1, Tyrosine-protein kinase BTK; test: Inhibition of BTK in human PBMC cells assessed as reduction in anti-IgM-stimulated CD69 expression on B cells preincubated for 60 mins followed by goat F(ab')2 anti-human IgM stimulation and measured after overnight incubation by flow cytometry; type: cell-based
[4] = Apparent permeability across apical to basolateral side in human Caco2 cells at 1 uM incubated for 2 hrs by LC-MS/MS analysis; type: ADME, cell-based; details: Caco-2
[5] = Efflux ratio in human Caco2 cells; type: ADME, cell-based; details: Caco-2
[6] = Kinetic solubility of the compound; type: physicochemical; details: read-out: Kinetic_solubility
[7] = molecular target: Voltage-gated inwardly rectifying potassium channel KCNH2 (Homo sapiens, UniProt Q12809); test: Inhibition of human ERG expressed in HEK293 cells at -80 mV holding potential by […]; type: cell-based
[8] = Intrinsic clearance in human liver microsomes at 1 uM in presence of NADPH measured up to 30 mins by LC-MS/MS analysis; type: ADME, Microsome; details: read-out: CLH
Rattus norvegicus [9] = test: Antiarthritic activity in Lewis rat model of collagen-induced arthritis assessed as reduction in ankle histopathological scores at 0.1 mg/kg, po administered via gavage once daily starting from day 6 to day 16 relative to control; design: scale not given: the % may be the effect or the level left
Rattus norvegicus [10] = test: Antiarthritic activity in Lewis rat model of collagen-induced arthritis assessed as reduction in ankle swelling at 0.1 mg/kg, po administered via gavage once daily starting from day 6 to day 16 and measured from day 11 to day 17 by caliper method
[11] = molecular target: Tyrosine-protein kinase BTK (Homo sapiens, UniProt Q06187, C481S); test: Inhibition of BTK Cys481S mutant (unknown origin)
Mus musculus [12] = test: Inhibition of B cell activation in C57BL/6 mouse at 1 mg/kg, po after 0.25 hr relative to control; type: functional
Mus musculus [13] = test: Inhibition of B cell activation in C57BL/6 mouse at 1 mg/kg, po after 1 hr relative to control; type: functional
Procedure, shortened: (§1)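 Normal C57BL/6 mice received a single oral dose of 1 mg/kg and were tested in an in vivo B cell stimulation assay. Inhibition of B cell activation was read at 1 h and 24 h after dosing.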

Mus musculus [14] = test: Inhibition of B cell activation in C57BL/6 mouse at 1 mg/kg, po after 24 hr relative to control; type: functional; procedure, shortened: as §1
[15] = Cmax in C57BL/6 mouse at 1 mg/kg, po; type: ADME, organism-based; design: dose 1 mg/kg, route oral; details: in vivo
[16] = molecular target: T2, Tyrosine-protein kinase Tec (Homo sapiens, UniProt P42680); test: Inhibition of N-terminal His6-tagged human TEC (174 to end aminoacids) expressed in baculovirus infected Sf21 cells at 1 uM; details: sf21, 1 µM
T2 sequence (P42680 whole entry): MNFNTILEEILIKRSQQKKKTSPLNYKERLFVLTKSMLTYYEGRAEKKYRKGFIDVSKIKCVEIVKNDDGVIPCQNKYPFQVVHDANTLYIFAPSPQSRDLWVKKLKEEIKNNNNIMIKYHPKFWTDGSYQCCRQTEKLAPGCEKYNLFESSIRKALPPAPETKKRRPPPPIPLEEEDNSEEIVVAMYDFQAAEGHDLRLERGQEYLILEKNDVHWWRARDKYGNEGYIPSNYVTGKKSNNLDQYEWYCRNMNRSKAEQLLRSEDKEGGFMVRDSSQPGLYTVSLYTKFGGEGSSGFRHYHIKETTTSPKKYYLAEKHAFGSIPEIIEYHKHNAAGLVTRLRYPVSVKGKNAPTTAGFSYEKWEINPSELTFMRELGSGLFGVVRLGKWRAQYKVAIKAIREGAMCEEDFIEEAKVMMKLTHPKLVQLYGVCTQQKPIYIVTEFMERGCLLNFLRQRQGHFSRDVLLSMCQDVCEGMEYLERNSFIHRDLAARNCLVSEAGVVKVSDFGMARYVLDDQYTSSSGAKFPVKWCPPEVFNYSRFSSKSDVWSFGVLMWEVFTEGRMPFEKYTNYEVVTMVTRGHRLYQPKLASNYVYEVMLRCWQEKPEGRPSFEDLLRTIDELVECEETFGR

[17] = Tmax in NMRI mouse at 3 mg/kg, po administered as suspension; type: ADME, organism-based; details: in vivo
[18] = Tmax in Wistar rat at 10 mg/kg, po administered as suspension; type: ADME, organism-based; details: in vivo
[19] = Tmax in Mongrel dog at 3 mg/kg, po administered as suspension; type: ADME, organism-based, Canis lupus familiaris; details: in vivo
[20] = Half-life in Mongrel dog plasma at 1 mg/kg, iv or 3 mg/kg, po administered as suspension; type: ADME, organism-based, Canis lupus familiaris
[21] = Half-life in NMRI mouse plasma at 1 mg/kg, iv or 3 mg/kg, po administered as suspension; type: ADME, organism-based
[22] = Half-life in Wistar rat plasma at 2 mg/kg, iv or 10 mg/kg, po administered as suspension; type: ADME, organism-based
[23] = Oral bioavailability in NMRI mouse at 3 mg/kg; type: ADME, organism-based; details: in vivo
[24] = Oral bioavailability in Wistar rat at 10 mg/kg; type: ADME, organism-based; details: in vivo
Mus musculus [25] = test: Antiarthritic activity in […] model of collagen-induced arthritis assessed as reduction in ankle swelling at 3 mg/kg, po administered via gavage once daily starting from day 6 to day 16 and measured from day 11 to day 17 by caliper method; type: functional, organism-based
Procedure, shortened: (§2)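 Female Lewis rats with semi-established type II collagen arthritis were dosed by oral gavage once daily on days 6–16 with vehicle (20% hydroxypropyl-beta-cyclodextrin in H2O), test agent (0.3–30 mg/kg) or methotrexate 0.1 mg/kg. Ankle thickness was measured daily by caliper, and animals were terminated on day 17. n = 10 per treatment group, 4 normal controls; ANOVA vs vehicle, P ≤ 0.05.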

Mus musculus [26] = test: Antiarthritic activity in […] model of collagen-induced arthritis assessed as reduction in ankle swelling at 10 mg/kg, po administered via gavage once daily starting from day 6 to day 16 and measured from day 11 to day 17 by caliper method; type: functional, organism-based; procedure, shortened: as §2
Mus musculus [27] = test: Antiarthritic activity in […] model of collagen-induced arthritis assessed as reduction in ankle swelling at 30 mg/kg, po administered via gavage once daily starting from day 6 to day 16 and measured from day 10 to day 17 by caliper method; type: functional, organism-based; procedure, shortened: as §2
[28] = Stability of the compound in plasma (unknown origin) assessed as compound remaining at 4 hrs; type: ADME, cell-free; details: read-out: Stability
Rattus norvegicus [29] = test: Antiarthritic activity in Lewis rat model of collagen-induced arthritis assessed as reduction in ankle histopathological scores at 1 mg/kg, po administered via gavage once daily starting from day 6 to day 16 relative to control; design: scale not given: the % may be the effect or the level left
Rattus norvegicus [30] = test: Antiarthritic activity in Lewis rat model of collagen-induced arthritis assessed as reduction in ankle histopathological scores at 3 mg/kg, po administered via gavage once daily starting from day 6 to day 16 relative to control; design: scale not given: the % may be the effect or the level left
Rattus norvegicus [31] = test: Antiarthritic activity in Lewis rat model of collagen-induced arthritis assessed as reduction in ankle histopathological scores at 10 mg/kg, po administered via gavage once daily starting from day 6 to day 16 relative to control; design: scale not given: the % may be the effect or the level left
Rattus norvegicus [32] = test: Antiarthritic activity in Lewis rat model of collagen-induced arthritis assessed as reduction in ankle histopathological scores at 30 mg/kg, po administered via gavage once daily starting from day 6 to day 16 relative to control; design: scale not given: the % may be the effect or the level left
Rattus norvegicus [33] = test: Antiarthritic activity in Lewis rat model of collagen-induced arthritis assessed as reduction in ankle histopathological scores at 0.3 mg/kg, po administered via gavage once daily starting from day 6 to day 16 relative to control; design: scale not given: the % may be the effect or the level left

Sequence of Voltage-gated inwardly rectifying potassium channel KCNH2 (Q12809 whole entry): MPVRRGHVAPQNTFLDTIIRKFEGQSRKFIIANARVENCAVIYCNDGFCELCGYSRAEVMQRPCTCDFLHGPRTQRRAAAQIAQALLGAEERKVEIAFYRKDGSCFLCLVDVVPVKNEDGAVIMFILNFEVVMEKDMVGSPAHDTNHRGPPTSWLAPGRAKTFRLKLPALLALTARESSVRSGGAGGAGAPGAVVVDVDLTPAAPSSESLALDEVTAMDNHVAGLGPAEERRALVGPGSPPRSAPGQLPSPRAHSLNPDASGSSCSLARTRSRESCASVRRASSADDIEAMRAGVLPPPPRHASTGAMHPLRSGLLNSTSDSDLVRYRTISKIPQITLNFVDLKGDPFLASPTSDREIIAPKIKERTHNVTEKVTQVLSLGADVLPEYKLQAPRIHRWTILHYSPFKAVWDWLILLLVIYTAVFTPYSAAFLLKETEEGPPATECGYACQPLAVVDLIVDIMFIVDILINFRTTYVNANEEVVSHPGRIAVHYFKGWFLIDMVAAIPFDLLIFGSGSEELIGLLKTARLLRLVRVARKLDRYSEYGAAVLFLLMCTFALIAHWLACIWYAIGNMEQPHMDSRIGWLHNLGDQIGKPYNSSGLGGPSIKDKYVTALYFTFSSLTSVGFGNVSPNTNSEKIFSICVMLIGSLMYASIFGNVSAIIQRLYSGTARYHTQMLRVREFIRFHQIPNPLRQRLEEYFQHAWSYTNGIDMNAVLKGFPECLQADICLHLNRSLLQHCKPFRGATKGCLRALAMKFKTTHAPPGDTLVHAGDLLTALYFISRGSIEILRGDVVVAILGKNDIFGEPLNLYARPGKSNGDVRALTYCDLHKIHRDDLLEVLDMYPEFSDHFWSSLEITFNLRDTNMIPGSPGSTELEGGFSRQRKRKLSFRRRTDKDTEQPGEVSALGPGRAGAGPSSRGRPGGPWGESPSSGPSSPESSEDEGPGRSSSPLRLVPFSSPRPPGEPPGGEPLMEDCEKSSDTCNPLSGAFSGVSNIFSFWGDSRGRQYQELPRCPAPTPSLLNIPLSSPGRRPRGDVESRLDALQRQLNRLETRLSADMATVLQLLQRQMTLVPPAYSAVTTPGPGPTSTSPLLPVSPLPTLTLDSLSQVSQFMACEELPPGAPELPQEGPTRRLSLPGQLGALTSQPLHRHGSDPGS
Sequence of hERG (KCNH2) (Q12809 whole entry, the tested form may be a part): as the sequence (Q12809 whole entry) above
T1 sequence (Q06187 whole entry, the tested form may be a part): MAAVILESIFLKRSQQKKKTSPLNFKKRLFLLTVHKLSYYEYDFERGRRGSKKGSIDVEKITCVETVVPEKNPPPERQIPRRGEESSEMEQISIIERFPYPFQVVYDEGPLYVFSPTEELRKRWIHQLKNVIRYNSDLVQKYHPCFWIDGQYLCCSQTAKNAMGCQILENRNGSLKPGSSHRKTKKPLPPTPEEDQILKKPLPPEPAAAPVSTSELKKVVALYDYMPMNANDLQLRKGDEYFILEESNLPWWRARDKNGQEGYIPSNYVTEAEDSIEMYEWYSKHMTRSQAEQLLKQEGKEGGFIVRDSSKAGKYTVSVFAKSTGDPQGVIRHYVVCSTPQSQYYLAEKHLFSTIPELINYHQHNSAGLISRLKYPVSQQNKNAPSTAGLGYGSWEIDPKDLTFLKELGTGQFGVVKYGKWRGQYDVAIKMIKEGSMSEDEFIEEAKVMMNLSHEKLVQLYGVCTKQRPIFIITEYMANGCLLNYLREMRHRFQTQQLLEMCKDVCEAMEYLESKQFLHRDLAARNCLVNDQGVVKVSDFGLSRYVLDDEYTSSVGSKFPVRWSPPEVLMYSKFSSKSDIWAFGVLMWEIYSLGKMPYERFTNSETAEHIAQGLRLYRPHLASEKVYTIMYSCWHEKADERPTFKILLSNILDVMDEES
Sequence of Epidermal growth factor receptor (P00533 whole entry): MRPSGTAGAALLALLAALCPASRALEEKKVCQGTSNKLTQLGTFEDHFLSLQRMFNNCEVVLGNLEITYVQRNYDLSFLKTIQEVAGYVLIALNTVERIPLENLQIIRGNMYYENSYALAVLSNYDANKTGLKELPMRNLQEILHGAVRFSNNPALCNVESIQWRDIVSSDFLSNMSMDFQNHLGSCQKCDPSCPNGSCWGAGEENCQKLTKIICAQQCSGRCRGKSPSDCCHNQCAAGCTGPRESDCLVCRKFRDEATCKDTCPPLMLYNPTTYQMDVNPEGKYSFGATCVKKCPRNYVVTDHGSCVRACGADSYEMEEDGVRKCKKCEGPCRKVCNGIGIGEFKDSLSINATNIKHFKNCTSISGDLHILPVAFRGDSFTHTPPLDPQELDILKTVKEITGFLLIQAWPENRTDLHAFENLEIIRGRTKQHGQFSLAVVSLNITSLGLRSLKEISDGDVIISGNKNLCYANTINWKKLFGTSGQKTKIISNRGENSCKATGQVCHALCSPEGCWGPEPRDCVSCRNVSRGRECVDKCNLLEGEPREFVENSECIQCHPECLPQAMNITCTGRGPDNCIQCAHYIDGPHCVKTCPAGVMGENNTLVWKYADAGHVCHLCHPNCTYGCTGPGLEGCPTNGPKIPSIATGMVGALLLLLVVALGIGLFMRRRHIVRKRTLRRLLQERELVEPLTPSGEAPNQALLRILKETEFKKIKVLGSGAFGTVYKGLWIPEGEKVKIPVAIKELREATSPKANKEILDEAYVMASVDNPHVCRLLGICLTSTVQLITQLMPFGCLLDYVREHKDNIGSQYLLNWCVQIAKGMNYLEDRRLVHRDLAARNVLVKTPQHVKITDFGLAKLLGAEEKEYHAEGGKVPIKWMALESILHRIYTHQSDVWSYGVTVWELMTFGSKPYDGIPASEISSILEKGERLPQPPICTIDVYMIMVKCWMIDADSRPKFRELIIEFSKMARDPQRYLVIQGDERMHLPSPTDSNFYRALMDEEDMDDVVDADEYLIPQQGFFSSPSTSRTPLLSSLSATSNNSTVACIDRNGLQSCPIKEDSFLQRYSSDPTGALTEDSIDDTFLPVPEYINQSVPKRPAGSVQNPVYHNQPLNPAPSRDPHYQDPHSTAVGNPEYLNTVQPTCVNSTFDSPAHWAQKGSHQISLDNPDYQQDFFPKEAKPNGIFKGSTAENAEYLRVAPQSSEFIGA
Sequence of Tyrosine-protein kinase BTK (Homo sapiens, UniProt Q06187, C481S) (Q06187 2-659 C481S limits assumed): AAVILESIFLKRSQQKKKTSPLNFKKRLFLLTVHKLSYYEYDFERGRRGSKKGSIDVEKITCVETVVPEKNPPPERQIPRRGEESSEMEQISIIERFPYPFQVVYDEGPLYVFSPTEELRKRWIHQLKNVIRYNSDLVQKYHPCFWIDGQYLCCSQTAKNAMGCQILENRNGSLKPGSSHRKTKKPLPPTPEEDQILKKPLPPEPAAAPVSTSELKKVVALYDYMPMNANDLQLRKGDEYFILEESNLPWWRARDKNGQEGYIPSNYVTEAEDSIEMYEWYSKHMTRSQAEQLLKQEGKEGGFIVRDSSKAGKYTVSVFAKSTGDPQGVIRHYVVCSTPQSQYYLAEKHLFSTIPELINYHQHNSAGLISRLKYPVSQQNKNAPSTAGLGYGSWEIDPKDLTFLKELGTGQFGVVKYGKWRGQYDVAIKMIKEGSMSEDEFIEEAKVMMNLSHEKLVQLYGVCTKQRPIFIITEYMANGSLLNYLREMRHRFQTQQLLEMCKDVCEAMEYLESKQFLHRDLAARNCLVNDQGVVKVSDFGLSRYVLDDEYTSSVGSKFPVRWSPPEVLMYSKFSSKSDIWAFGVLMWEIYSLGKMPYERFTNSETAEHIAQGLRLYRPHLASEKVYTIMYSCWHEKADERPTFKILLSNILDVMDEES

## C=CC(=O)Nc1cccc(Oc2ccnc(N)c2-c2ccc(Oc3ccccc3)cc2)c1
hERG (KCNH2)
  inhibition at 10 µM: 81%
[1]
  IC50: 0.005 µM
[2]
  IC50: 0.14 µM
Homo sapiens
  Ratio IC50: 25 to 30

## C=CC(=O)NC12CCC(Nc3ncnc(N)c3-c3ccc(Oc4ccccc4)cc3)(C1)C2
[1]
  IC50: 0.0099 µM
[3]
  IC50: 0.07 µM
[4]
  Papp A→B at 2 h, 1 µM: 217 nm/s
[5]
  efflux ratio: 1.4
[6]
  solubility kinetic: 110 µM (≈ 47 µg/mL)
[7]
  Ki: 1.3 µM
[8]
  microsomal CLint at 1 µM: 36 µL/min/mg

## C=CC(=O)Nc1cccc(Nc2ncnc(N)c2-c2ccc(Oc3ccccc3)cc2)c1
[1]
  IC50: 0.004 µM
[2]
  IC50: 0.004 µM
[3]
  IC50: 0.019 µM
[4]
  Papp A→B at 2 h, 1 µM: 42 nm/s
[5]
  efflux ratio: 1.6
[6]
  solubility kinetic: 16 µM (≈ 6.78 µg/mL)
[7]
  Ki: 0.53 µM
[8]
  microsomal CLint at 1 µM: 43 µL/min/mg

## CN(Cc1cnc2nc(N)nc(N)c2n1)c1ccc(C(=O)N[C@@H](CCC(=O)O)C(=O)O)cc1 [METHOTREXATE]
Rattus norvegicus [9]
  Activity: 60%
Rattus norvegicus [10]
  Activity: Active

## C=CC(=O)Nc1cccc(Oc2ncnc(N)c2-c2ccc(Oc3ccccc3)cc2)c1
hERG (KCNH2)
  inhibition at 10 µM: 3%
[1]
  IC50: 0.0029 to 0.003 µM
[2]
  IC50: 0.078 µM
Homo sapiens
  Ratio IC50: 25 to 30
[3]
  IC50: 0.0099 µM
[4]
  Papp A→B at 2 h, 1 µM: 16 nm/s
[5]
  efflux ratio: 4.3
[6]
  solubility kinetic: < 2.4 µM
[8]
  microsomal CLint at 1 µM: 277 µL/min/mg

## CC(=O)N1CCC(CNc2ncnc(N)c2-c2ccc(Oc3ccccc3)cc2)CC1
[11]
  IC50: 8.6 to 8.7 µM

## C=CC(=O)N1CCC(O)(CNc2ncnc(N)c2-c2ccc(Oc3ccccc3)cc2)CC1
hERG (KCNH2)
  inhibition at 10 µM: 45%
[4]
  Papp A→B at 2 h, 1 µM: 90 nm/s
[6]
  solubility kinetic: 169 µM (≈ 75.3 µg/mL)
[8]
  microsomal CLint at 1 µM: 68 µL/min/mg
Mus musculus [12]; Mus musculus, C57BL/6, po, 0.25 h
  inhibition in vivo at 1 mg/kg: 37%
Mus musculus [13]; Mus musculus, C57BL/6, po, 1 h
  inhibition in vivo at 1 mg/kg: 42%
Mus musculus [14]; Mus musculus, C57BL/6, po, 24 h
  inhibition in vivo at 1 mg/kg: 15%
[15]
  Cmax: 0.257 µM

## C=CC(=O)N1CCC(CNc2ncnc(N)c2-c2ccc(Oc3ccccc3)cc2)CC1 [EVOBRUTINIB]
[4]
  Papp A→B at 2 h, 1 µM: 220 nm/s
[6]
  solubility kinetic: 60 µM (≈ 25.8 µg/mL)
[7]
  Ki: 3.1 µM
[8]
  microsomal CLint at 1 µM: 110 µL/min/mg
Mus musculus [12]
  inhibition (INH): 17%
Mus musculus [13]
  inhibition (INH): 71%
Mus musculus [14]
  inhibition (INH): 25%
[15]
  Cmax: 0.052 µM
[16]
  inhibition (INH): Active
[17]
  Tmax: 0.25 to 1 h
[18]
  Tmax: 0.25 to 1 h
[19]
  Tmax: 0.25 to 1 h
[20]
  half-life: 1 h
[21]
  half-life: 1 h
[22]
  half-life: 1 h
[23]
  bioavailability: ≤ 25%
[24]
  bioavailability: < 5%
Mus musculus [25]
  Activity: Active
Mus musculus [26]
  Activity: Active
Mus musculus [27]
  Activity: Active
[28]
  remaining at 4 h: 81%
Rattus norvegicus [29]
  Activity: 3%
Rattus norvegicus [30]
  Activity: 42%
Rattus norvegicus [31]
  Activity: 63%
Rattus norvegicus [32]
  Activity: 94%
Rattus norvegicus [33]
  Activity: 1%

Reference: ChEMBL document CHEMBL4373703 (J Med Chem, 2019)
